# Assay results reported in ChEMBL document CHEMBL4261642, “Design, synthesis, and ex vivo evaluation of a selective inhibitor for retinaldehyde dehydrogenase enzymes” (Bioorg Med Chem, 2018).
# Columns and labels:
# [1] = biological target: T1, Retinal dehydrogenase 2 (Gallus gallus) (UniProt O93344); experiment: Inhibition of N-terminal His6-tagged recombinant chick RALDH2 expressed in Escherichia coli BL21(DE3) cells at 250 nM using RAL as substrate assessed as remaining activity preincubated for 5 mins followed by all-trans-retinaldehyde and substrate addition measured after 30 mins in presence of NAD+ by fluorescence assay
# T1 sequence (whole entry): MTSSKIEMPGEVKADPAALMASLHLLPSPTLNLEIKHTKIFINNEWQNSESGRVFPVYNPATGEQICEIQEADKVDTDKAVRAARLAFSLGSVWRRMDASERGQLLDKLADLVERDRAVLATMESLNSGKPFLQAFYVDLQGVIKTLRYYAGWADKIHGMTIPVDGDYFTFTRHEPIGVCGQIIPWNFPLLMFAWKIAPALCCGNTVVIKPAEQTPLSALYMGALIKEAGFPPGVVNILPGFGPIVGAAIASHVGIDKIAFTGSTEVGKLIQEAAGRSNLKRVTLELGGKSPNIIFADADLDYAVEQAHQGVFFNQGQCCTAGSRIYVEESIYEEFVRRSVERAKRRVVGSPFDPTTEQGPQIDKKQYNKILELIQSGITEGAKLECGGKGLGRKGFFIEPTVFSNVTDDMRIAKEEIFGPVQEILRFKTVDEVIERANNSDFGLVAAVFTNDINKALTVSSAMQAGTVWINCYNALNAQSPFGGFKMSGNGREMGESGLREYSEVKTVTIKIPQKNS
# Procedure, shortened: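 Chick RALDH2 (91 nM) pre-incubated with 250 nM inhibitor for 0–80 min at 37°C, alone or with 250 μM retinaldehyde or 250 μM NAD+. Reaction then started with the missing substrate and/or cofactor (250 μM retinaldehyde, 4 mM NAD), 30 min at 37°C. Fluorimetric NADH; % activity remaining. Triplicates.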
# [2] = biological target: T1, Retinal dehydrogenase 2 (Gallus gallus); experiment: Inhibition of chick RALDH2 expressed in doxycycline-inducible HEK293 cells assessed as inhibition of ATRA synthesis at 0.05 uM after 24 hrs in presence of […]; type: cell-based
# [3] = biological target: T2, Retinal dehydrogenase 2 (Gallus gallus, UniProt O93344); experiment: Inhibition of RALDH2 in choroidal cytosol fraction from 4 day recovering chick assessed as inhibition of ATRA synthesis pre-incubated for 20 mins followed by […] addition and measured after 30 mins by HPLC analysis
# T2 sequence (O93344 whole entry): T1 sequence (whole entry)
# [4] = biological target: T1, Retinal dehydrogenase 2 (Gallus gallus); experiment: Inhibition of RALDH2 in choroidal cytosol fraction from 4 day recovering chick assessed as inhibition of ATRA synthesis at 0.1 to 6 uM pre-incubated for 20 mins followed by […] addition and measured after 30 mins by HPLC analysis
# Procedure, shortened: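 Choroid cytosol fractions (100,000 × g supernatant) from 4-day recovering chick eyes pre-incubated 20 min at 37°C with 0.01–6 μM inhibitor or DMSO. Reaction started with 4 mM NAD+ and 25 μM all-trans-retinaldehyde, 30 min at 37°C. ATRA extracted and quantified by reverse-phase HPLC (350 nm, MS). Two experiments, n = 3–5 each.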
# [5] = biological target: T1, Retinal dehydrogenase 2 (Gallus gallus); experiment: Inhibition of RALDH2 in living intact choroid isolated from 4 day recovering chick eyes assessed as inhibition of ATRA synthesis at 1 uM after 24 hrs in presence of […]
# [6] = biological target: T3, Aldehyde dehydrogenase, mitochondrial (Homo sapiens, UniProt P05091); experiment: Inhibition of N-terminal His6-tagged recombinant human mitochondrial ALDH2 using propionaldehyde as substrate measured after 30 mins in presence of NADH by Morrison's plot analysis
# T3 sequence (P05091 whole entry): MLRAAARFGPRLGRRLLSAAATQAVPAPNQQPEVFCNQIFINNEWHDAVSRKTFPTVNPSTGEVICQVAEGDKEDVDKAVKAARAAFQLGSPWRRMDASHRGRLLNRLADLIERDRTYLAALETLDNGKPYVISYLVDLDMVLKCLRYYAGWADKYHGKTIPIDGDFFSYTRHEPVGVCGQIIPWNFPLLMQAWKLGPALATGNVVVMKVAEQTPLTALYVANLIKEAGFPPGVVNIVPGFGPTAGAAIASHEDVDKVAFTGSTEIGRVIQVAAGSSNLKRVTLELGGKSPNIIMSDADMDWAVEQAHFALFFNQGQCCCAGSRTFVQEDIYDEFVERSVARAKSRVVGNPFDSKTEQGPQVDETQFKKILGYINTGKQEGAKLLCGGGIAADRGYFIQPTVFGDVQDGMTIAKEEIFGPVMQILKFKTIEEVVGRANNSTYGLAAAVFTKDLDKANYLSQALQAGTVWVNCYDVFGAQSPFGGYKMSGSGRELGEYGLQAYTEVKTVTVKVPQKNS
# [7] = biological target: T4, Retinal dehydrogenase 2 (Homo sapiens, UniProt O94788); experiment: Inhibition of N-terminal His6-tagged recombinant human RALDH2 using RAL as substrate preincubated for 20 mins followed by substrate addition and measured after 30 mins in presence of NADH by fluorescence assay
# T4 sequence (O94788 whole entry): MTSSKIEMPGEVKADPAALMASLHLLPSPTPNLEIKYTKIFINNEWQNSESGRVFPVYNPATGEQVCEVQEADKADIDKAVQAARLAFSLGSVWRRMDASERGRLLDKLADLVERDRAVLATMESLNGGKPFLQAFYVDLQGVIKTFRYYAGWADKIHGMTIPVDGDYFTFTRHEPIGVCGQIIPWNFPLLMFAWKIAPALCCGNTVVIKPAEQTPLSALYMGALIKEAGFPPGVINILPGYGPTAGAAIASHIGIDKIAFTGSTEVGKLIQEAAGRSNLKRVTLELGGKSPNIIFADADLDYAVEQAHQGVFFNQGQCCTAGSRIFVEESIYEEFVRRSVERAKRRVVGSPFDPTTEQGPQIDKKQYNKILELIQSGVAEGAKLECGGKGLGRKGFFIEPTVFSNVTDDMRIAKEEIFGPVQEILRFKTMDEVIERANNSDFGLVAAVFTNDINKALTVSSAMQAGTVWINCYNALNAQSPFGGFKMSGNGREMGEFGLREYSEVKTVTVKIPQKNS
# Procedure, shortened: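 Purified His-tagged recombinant enzyme in dialysis buffer with 2 mM DTT. Amounts were chick RALDH1 2 μg (0.358 μM), chick RALDH2 0.5 μg (0.091 μM), chick RALDH3 2 μg (0.355 μM) and human RALDH2 1 μg (0.176 μM). Enzyme pre-incubated 20 min at 37°C with 0–10 μM inhibitor in DMSO. Reaction started with final 4 mM NAD+ in pyrophosphate pH 8.2 buffer plus 250 μM retinaldehyde, 30 min at 37°C. NADH read fluorimetrically (Ex/Em 540/590) against a standard curve. Triplicates, 3–5 experiments.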
# [8] = biological target: T2, Retinal dehydrogenase 2; experiment: Inhibition of N-terminal His6-tagged recombinant chick RALDH2 expressed in Escherichia coli BL21(DE3) cells using RAL as substrate measured after 30 mins in presence of NADH by Morrison's plot analysis
# Procedure, shortened: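 Ki obtained by fitting the Morrison tight-binding equation to the 20-min pre-incubation retinaldehyde/NADH fluorescence inhibition data. Inputs were enzyme concentration (RALDH1 0.358, RALDH2 0.091, RALDH3 0.355, hRALDH2 0.176 μM), substrate concentration and Km. Triplicates from 3–5 independent experiments.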
structure (smiles),measurement,setting,value
CC1=C(/C=C/C(C)=C/C=C/C(C)=C/C(=O)C(Cl)Cl)C(C)(C)CCC1,Activity,[1],39.2%
same,inhibition,[2],42%
same,IC50,[3],53.6 nM
same,inhibition,[4],70 to 96%
same,inhibition,[5],42%
same,Ki,[6],Not Active
same,IC50,[7],191 nM
same,Ki,[8],5.1 nM
